From PubChem BioAssay
Only some compounds are listed: those with a hit (about 0.58% of all), similar ones and a draw of the others.
OXTR ag: agonists of human oxytocin receptor. 0.32% of 320,000 active. AID 2435. CHO-OTR cells, Fluo-8 calcium fluorescence; normalized: DMSO 0%, oxytocin 100%. activation, % at 3 µM. P30559;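 active = activation above the mean of all tested compounds plus 3 SD, cutoff set per screening run, cut at about 20% in these data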;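 also: peak over basal fluorescence ratio from a 100 s FLIPR kinetic read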
OXTR potentiator: potentiates the human oxytocin receptor response; CHO-OTR cells, Fluo-8 calcium fluorescence, potentiator mode; 0% = oxytocin EC15, 100% = EC100; activation, % at 3 µM; 0.061% of 320,000 active;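 active = activation above that plate's cutoff, the mean activation of tested compounds plus 3 SD, cut at about 6.6% in these data, passing the limit was not always enough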
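Assay system: CHO cell line stably expressing human OTR. Reagent: EC15 oxytocin agonist. Dosing: single dose, 3.0 µM nominal final compound concentration. Timing: compound 6 min at room temperature before oxytocin, 100 s read. Signal: kinetic Fluo-8 calcium fluorescence. Controls: oxytocin EC15 low and EC100 high.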
zfTRPN1 agonist: zebrafish TRPN1 (NompC) channel agonism | 0.18% of 220,000 active | activation, % at 3 µM | HEK293 zebrafish TRPN1-YFP, Fluo-8 calcium fluorescence; 100% = response to 87 µM carbachol;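 active = activation above its plate's cutoff, the mean activation of test wells on that plate plus 3 SD, cut at about 19% in these data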
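System: zebrafish TRPN1-YFP in HEK293 cells / Dosing: 3 µM single point / Timing: dye loading 1 h at 37 °C, then 30 min room temperature / Signal: Fluo-8 calcium fluorescence, excitation 470-495 nm, emission 515-575 nm / Read-out basis: percent activation from peak over basal fluorescence ratio, control-normalized / Control set: high carbachol 87 µM, low DMSO alone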
V1aR counter: V1a receptor agonism, counter-screen for OXTR agonists; CHO-V1R cells, Fluo-8 calcium fluorescence, agonist mode; 0% DMSO, 100% 3 nM vasopressin; activation, % at 3 µM; 0.25% of 320,000 active; AID 2797;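 active = activation above the mean activation of all tested compounds plus 3 SD, per screening run, cut at about 20% in these data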;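 also: signal is peak over basal fluorescence ratio across a 100 second FLIPR read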
TRPML3 agonist: activates the human TRPML3 channel; HEK293 TRPML3-YFP, Fluo-8 calcium fluorescence; 100% = the carbachol control signal; activation, % at 3 µM; AID 1448; 0.29% of 220,000 active; Q8TDD5;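 active = activation above its plate's cutoff, the mean activation of the plate's test wells plus 3 SD, cut at about 12% in these data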
Target sequence (Q8TDD5 whole entry, looked up): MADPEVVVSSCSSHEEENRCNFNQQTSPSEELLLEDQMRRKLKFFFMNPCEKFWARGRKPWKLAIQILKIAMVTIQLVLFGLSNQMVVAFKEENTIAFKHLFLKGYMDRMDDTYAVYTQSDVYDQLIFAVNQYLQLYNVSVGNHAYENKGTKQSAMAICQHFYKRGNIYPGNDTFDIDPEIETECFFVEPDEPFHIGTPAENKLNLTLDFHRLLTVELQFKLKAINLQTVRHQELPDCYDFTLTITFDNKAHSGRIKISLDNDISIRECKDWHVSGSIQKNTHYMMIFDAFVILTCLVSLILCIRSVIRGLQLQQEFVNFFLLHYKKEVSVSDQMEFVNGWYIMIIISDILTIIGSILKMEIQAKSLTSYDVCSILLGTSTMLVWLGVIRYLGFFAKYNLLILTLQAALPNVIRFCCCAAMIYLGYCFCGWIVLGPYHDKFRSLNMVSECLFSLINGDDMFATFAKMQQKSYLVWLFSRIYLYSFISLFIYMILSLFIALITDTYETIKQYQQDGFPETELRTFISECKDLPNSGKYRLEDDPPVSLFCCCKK
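Material: TRPML3-YFP stable HEK293 cells | Dosing: One concentration, 3 µM nominal, 0.3% DMSO | Timing: 125 s total fluorescence read per well | Technique: Fluo-8 calcium dye fluorescence, ex 470-495, em 515-575 nm | Measure: Percent activation from peak-to-basal fluorescence ratio, scaled between DMSO and carbachol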
Each line names hits and unclear results; the compound was inactive in the other large screens.

COc1ccc(C(=O)NC(=S)NNC(=O)c2cccc(C)c2)cc1	OXTR ag 69.9, V1aR counter 94.7 (no result: zfTRPN1 agonist, TRPML3 agonist)
O=c1c2cc(Br)ccc2nc(-c2cccc(C(F)(F)F)c2)n1O	OXTR ag 54.2, V1aR counter 61.0
CCCCOc1ccc(-c2nnn(CC(=O)Nc3ncc(CC(=O)OCC)s3)n2)cc1	OXTR ag 32.9, V1aR counter 26.9
O=C(CCc1ccccc1)NNC(=S)NC(=O)c1ccccc1	none
CCOc1cc(/C=N/N2CCOCC2)ccc1OCc1ccc(C(=O)OC)o1	zfTRPN1 agonist 382.4, TRPML3 agonist 143.9
CC(C)Cc1ccc(C(C)C(=O)Nc2ccccc2O)cc1 (stereo not given)	OXTR ag 42.0, zfTRPN1 agonist 46.1, V1aR counter 39.8, TRPML3 agonist 22.2
Cc1ccc(C(=O)NC(=S)NNC(=O)c2ccccc2[N+](=O)[O-])cc1	none
COc1cccc2c1C(=O)c1c(O)c3c(c(O)c1C2=O)C[C@@](O)(C(=O)CO)C[C@@H]3O[C@H]1C[C@H](N)[C@H](O)[C@H](C)O1	OXTR ag 24.6, zfTRPN1 agonist 27.1, V1aR counter 22.9
Cc1ccc(NS(=O)(=O)c2ccc(C(=O)N3CC(C)CC(C)C3)cc2)cc1 (stereo not given)	OXTR ag 69.4, V1aR counter 42.9 (no result: zfTRPN1 agonist, TRPML3 agonist)
Cc1ccc2nc(/C(C#N)=C/c3ccc(-c4ccccc4C(=O)O)o3)[nH]c2c1	OXTR ag 39.5, V1aR counter 26.8 (no result: zfTRPN1 agonist, TRPML3 agonist)
CC1=NN(c2ccccc2)C(=O)/C1=C\C=C1\N(C)c2ccccc2C1(C)C	OXTR ag 31.3, V1aR counter 36.4
COc1ccc(CCNC(=O)CN(CCc2ccccc2)S(C)(=O)=O)cc1	none
CCOc1ccc(-c2c(C(=O)N/N=C(\C)c3cccs3)nnn2-c2nonc2N)cc1	none (no result: zfTRPN1 agonist, TRPML3 agonist)
CC1CCN(c2ccc3c(c2)S(=O)(=O)c2cccc(C(=O)NCc4cccc(F)c4)c2C3=O)CC1	OXTR ag 50, V1aR counter 38 (no result: zfTRPN1 agonist, TRPML3 agonist)
CC(C)(C)c1cc(CCC(=O)NNC(=S)NC(=O)c2ccccc2)cc(C(C)(C)C)c1O	OXTR ag 57.7, V1aR counter 30.7
COc1cc(CN(C2CCCCC2C)S(=O)(=O)c2ccc(S(=O)(=O)NC3CC3)cc2)cc(OC)c1OC (stereo not given)	none
CCOC(=O)N1CCN(C(=O)C2CC(=O)N(c3ccc(OC)cc3)C2c2ccc(OC)cc2)CC1 (stereo not given)	none
N=C1c2ccccc2CN1NC(=O)c1cccc(S(=O)(=O)N2CCCCC2)c1	none
Cc1ccccc1N1C(=O)c2cccc3c(N(C)CCO)ccc(c23)C1=O	OXTR ag 25, zfTRPN1 agonist 26, V1aR counter 24, TRPML3 agonist 18
O=S(=O)(c1ccc(S(=O)(=O)N2CCCC2)cc1)N1CCCCC1	none (no result: zfTRPN1 agonist, TRPML3 agonist)
Cc1cc(C)nc(NN2C(=O)/C(=C/c3ccccc3)SC2=S)n1	none
C/C(=N\Nc1ncnc2sc(C)c(C)c12)c1ccccn1	OXTR ag 124, V1aR counter 134 (no result: zfTRPN1 agonist, TRPML3 agonist)
CCSC1=NSC2=NC(=O)/C(=C\c3coc4ccccc4c3=O)C(=N)N12	OXTR ag 62, zfTRPN1 agonist 25, V1aR counter 47, TRPML3 agonist 15
Cc1ccc(N=Nc2[nH]c3ccccc3c2O)cc1	OXTR ag 32.3, V1aR counter 22.4
CC(Oc1ccccc1)C(=O)Nc1ccc(NC(=O)c2ccccc2)cc1 (stereo not given)	none (no result: zfTRPN1 agonist, TRPML3 agonist)
Cc1noc(C)c1NC(=O)N(C)C[C@H]1Oc2ccc(NC(=O)c3ccncc3)cc2C(=O)N([C@H](C)CO)C[C@@H]1C	none (no result: zfTRPN1 agonist, TRPML3 agonist)
O=C(Nc1ccccc1)Nc1ccc(Cl)c(S(=O)(=O)N2CCOCC2)c1	zfTRPN1 agonist 23, TRPML3 agonist 13
Cc1ccc(N2C(=O)c3cccc4c(N)ccc(c34)C2=O)c2cccnc12	OXTR ag 133, zfTRPN1 agonist 182, V1aR counter 139, TRPML3 agonist 28
Cc1ccc(NC(=O)c2ccco2)c(NC(=O)COc2ccccc2)c1	none (no result: zfTRPN1 agonist, TRPML3 agonist)
CCN(CC)C(=O)CSC(Nc1ccc(F)cc1)=C(C#N)C#N	none
COc1nc(C)cc(C)c1S(=O)(=O)c1ccccc1C	none (no result: zfTRPN1 agonist, TRPML3 agonist)
O=C(C[C@H]1C/C=C\CC[C@H](Cc2ccc(F)cc2)C(=O)O[C@@H](c2ccccc2)CNC1=O)N[C@H](CO)Cc1ccccc1	OXTR ag 33.3, V1aR counter 51.9 (no result: zfTRPN1 agonist, TRPML3 agonist)
COc1cc(/C=C/C(=O)Nc2cc(C(F)(F)F)ccc2Cl)cc(OC)c1OC	none
O=C(O)c1cc2c(cc1Br)OCCCO2	zfTRPN1 agonist 19.2
CCCOc1ccc(-c2c(C(=O)N/N=C/c3ccc(OC)cc3)nnn2-c2nonc2N)cc1	none
O=C(C[C@H]1C/C=C\CC[C@H](Cc2ccc(F)cc2)C(=O)O[C@@H](c2ccccc2)CNC1=O)N[C@@H](CO)Cc1ccccc1	none (no result: zfTRPN1 agonist, TRPML3 agonist)
COc1cc(/C=C2\S/C(=N/S(=O)(=O)c3ccc(C)cc3)NC2=O)c([N+](=O)[O-])cc1OC	none
O=C(NCc1cccc(F)c1)c1cccc2c1C(=O)c1ccc(N3CCCC3)cc1S2(=O)=O	OXTR ag 20, V1aR counter 26 (no result: zfTRPN1 agonist, TRPML3 agonist)
CCCCCCN1C=CC(=C/C=C(\C#N)C(=O)OCC)C=C1	OXTR ag 177, zfTRPN1 agonist 65, V1aR counter 149, TRPML3 agonist 55
CCOc1cc(/C=C2\SC(=S)N(Nc3ccccc3)C2=O)ccc1O	OXTR ag 47.2, zfTRPN1 agonist 22.1, V1aR counter 26.6, TRPML3 agonist 15.8
O=C1CC(C(=O)O)S/C(=N\NC(=O)c2ccc(F)cc2)N1 (stereo not given)	none
O=C(NC(NC(=S)Nc1cc(Cl)ccc1Cl)C(Cl)(Cl)Cl)c1ccco1 (stereo not given)	none
COc1ccc(/C=C2\SC(=O)NC2=S)cc1OC	OXTR ag 29, zfTRPN1 agonist 74, V1aR counter 36, TRPML3 agonist 43
Cc1cc2ccccn2c1C(C[N+](=O)[O-])c1ccc(N(C)C)cc1 (stereo not given)	none
COC(=O)c1ccc(NC(=O)Nc2cccc(F)c2)cc1	zfTRPN1 agonist 19.4
CCN(CC)c1ccc(/C=C/C(=O)c2ccc(Br)cc2)cc1	OXTR ag 142.9, zfTRPN1 agonist 55.8, V1aR counter 153.8, TRPML3 agonist 58.9
Cc1cc(Nc2ccccc2)nc(NCc2ccccc2)n1	none
C/C(=C1/C(=O)N(c2ccc([N+](=O)[O-])cc2)N=C1c1ccccc1)N(C)C	OXTR ag 54.1, zfTRPN1 agonist 31.3, V1aR counter 62.4
Cn1c2c(c(=O)n(C)c1=O)C(C(F)(F)F)(C(F)(F)F)N=C(c1ccc(Cl)cc1)N2	zfTRPN1 agonist 29.3, TRPML3 agonist 20.4
COc1ccccc1-c1ccc(/C=C2/C=C(C)OC2=O)o1	none
COc1ccc2c(n1)Sc1nc3ccccc3nc1N2	OXTR ag 85.5, zfTRPN1 agonist 57.4, V1aR counter 56.5, TRPML3 agonist 29.1
CCn1c(CNC(=O)C23CC4CC(CC(C4)C2)C3)nnc1SC	none
